ChEMBL document CHEMBL1126709, “Structure-activity relationship studies at the benzodiazepine receptor (BZR): a comparison of the substitutent effects of pyrazoloquinolinone analogs” (J Med Chem, 1993)
pIC50: −log10 of the molar value.

Assays:
[1] = target: GABA-A receptor; anion channel (Rattus norvegicus) (UniProt O09028+P15431+P18506+P18508+P19969+P20236+P23574+P23576+P28471+P28473+P30191+P62813+P63079+P63138+Q91ZM7+Q9ES14); experiment: Relative binding to GABA-A receptor in the presence and absence of GABA; type: protein-complex assay
Method in brief: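 GABA shift ratio is IC50 without GABA divided by IC50 with GABA. Both were measured as [3H]Ro15-1788 (1 nM) displacement in washed rat cortical membranes, 1 h at 0–4 °C, with filtration and scintillation counting. The GABA arm also contained NaCl (400 mM) and GABA (200 mM, as printed). Curves used 10 concentrations in triplicate.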

[2] = target: GABA-A receptor; anion channel; experiment: Partial agonistic activity against specific binding of [3H]-Ro-15-1788 to GABA-A Benzodiazepine receptor in rat cortex
Method in brief: (§1)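 Rat brain (Sprague-Dawley) cortex homogenized in 50 mM Tris-citrate pH 7.4, centrifuged at 20000g, washed five times and stored at -80 °C. About 0.12 mg protein was incubated with [3H]Ro15-1788 (1 nM final) for 1 h at 0–4 °C. Nonspecific binding was defined with 10 μM Ro14-7437. Bound label was separated by filtration and counted by scintillation. IC50 was taken from 10-concentration curves run in triplicate.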

[3] = target: GABA-A receptor; anion channel; experiment: Specific binding of [3H]Ro-151788 to GABA-A Benzodiazepine receptor in rat cortex; method in brief: as §1

| SMILES | Ratio [1] | pIC50 [2] | pIC50 [3] |
| --- | --- | --- | --- |
| O=C1C2C=Nc3ccccc3C2=NN1c1ccc(Cl)cc1 (stereo not drawn) [CGS-9896] | 1.07 | 9.25 | – |
| O=C1C2C=Nc3ccccc3C2=NN1c1ccccc1 (stereo not drawn) [CGS-8216] | 0.99 | 9.89 | – |
| COc1ccc2ncc3c(=O)n(-c4ccccc4)[nH]c3c2c1 | 0.91 | – | 9.42 |
| COc1ccccc1-n1[nH]c2c(cnc3ccccc32)c1=O | – | – | 6.00 |
| COc1ccc2c(c1)ncc1c(=O)n(-c3ccccc3)[nH]c12 | 0.97 | – | 8.68 |
| O=c1c2cnc3ccc(Cl)cc3c2[nH]n1-c1ccccc1Cl | 1.34 | – | 8.10 |
| O=c1c2cnc3ccc(Cl)cc3c2[nH]n1-c1ccccc1 | 1.1 | – | 9.62 |
| O=c1c2cnc3ccc(Cl)cc3c2[nH]n1-c1ccc(Cl)cc1 | 1.47 | – | 8.40 |
| COc1cccc(-n2[nH]c3c(cnc4ccccc43)c2=O)c1 | 1.1 | – | 9.24 |
| O=c1c2cnc3ccccc3c2[nH]n1-c1ccccc1Cl | 1 | – | 7.15 |
| O=c1c2cnc3ccccc3c2[nH]n1-c1cccc(Cl)c1 | 1.7 | – | 8.41 |
| COc1ccc(-n2nc3c4ccccc4[nH]cc-3c2=O)cc1 | 0.94 | 9.42 | – |
